# In the library only some 2.7% were active in any assay of this set; here they are far more common.
# OXTR potentiator = human OXTR potentiators, primary screen, fluorescence, CHO-OTR cells, Fluo-8 calcium | 320,000 tested, 0.061% active | Oxytocin receptor (Homo sapiens), P30559 | Fluo-8 calcium fluorescence, potentiator mode; 0% = oxytocin EC15, 100% = EC100 | activation, % at 3 µM | AID 2445, 2010;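 active = activation above that plate's cutoff, the mean activation of tested compounds plus 3 SD, cut at about 6.6% in these data, passing the limit was not always enough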;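 also: 100% uses oxytocin at 75 nM as the full agonist control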
#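 test system = CHO-OTR cells, human receptor | compound = single-point 3.0 µM | schedule = 6 min compound pre-incubation at room temperature, 100 s kinetic read | signal = Fluo-8 no-wash calcium dye fluorescence, excitation 470-495 nm, emission 515-575 nm | repeats = single well per compound, singlicate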
# OX1R antag-1 = antagonists of human orexin 1 receptor (OX1R). Orexin/Hypocretin receptor type 1 (Homo sapiens), O43613. OX1R-expressing cells, FRET antagonist read-out. inhibition, % at 6.6 µM. 330,000 tested, 1.8% active; in the data active = inhibition mostly above about 38%, no sharp cut-off; inactive = mostly below about 40%;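 also: 0% = agonist challenge alone and 100% = reference antagonist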
# Target sequence (O43613 whole entry, looked up): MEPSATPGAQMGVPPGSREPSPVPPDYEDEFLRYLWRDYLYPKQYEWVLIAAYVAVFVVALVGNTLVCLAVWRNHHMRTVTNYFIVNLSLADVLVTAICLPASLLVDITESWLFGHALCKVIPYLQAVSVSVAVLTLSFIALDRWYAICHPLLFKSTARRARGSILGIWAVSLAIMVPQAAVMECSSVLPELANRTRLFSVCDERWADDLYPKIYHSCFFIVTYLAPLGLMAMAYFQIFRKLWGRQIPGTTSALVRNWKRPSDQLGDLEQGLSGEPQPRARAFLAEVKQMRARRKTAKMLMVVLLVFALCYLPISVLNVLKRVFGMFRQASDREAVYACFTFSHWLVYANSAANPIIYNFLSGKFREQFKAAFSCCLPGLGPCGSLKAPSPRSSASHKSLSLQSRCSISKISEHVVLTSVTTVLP
# OXTR ag = human OXTR agonists, primary screen, fluorescence, CHO-OTR cells, Fluo-8 calcium. AID 2435, 2010. activation, % at 3 µM. 320,000 tested, 0.32% active. Fluo-8 calcium fluorescence; normalized: DMSO 0%, oxytocin 100%;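 active = activation above the mean of all tested compounds plus 3 SD, cutoff set per screening run, cut at about 20% in these data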;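 also: peak over basal fluorescence ratio from a 100 s FLIPR kinetic read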
# CHO parental Ca = ATP-evoked calcium signal inhibitors, parental CHO, primary screen, counter-screen for OX1R antagonist project, cell-based, fluorescence, Fluo-8 calcium dye; parental CHO-K1, ATP-induced calcium, Fluo-8 fluorescence; inhibition, % at 5.6 µM; 330,000 tested, 0.63% active; AID 463079, 2010;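 active = inhibition above that plate's mean sample inhibition plus 3 SD, cut at about 26% in these data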;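 also: 0% = ATP-challenged DMSO wells and 100% = DMSO wells without ATP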
#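 Test system: parental CHO cells; detection: calcium-sensitive Fluo-8 fluorescence; evaluation: percent inhibition of calcium signal; also added: ATP as calcium-mobilizing challenge; repeats: one well per compound; control set: ATP-challenged DMSO wells low, unchallenged DMSO wells high; compound: single nominal dose of 5.6 µM per compound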
# V1aR counter = agonists of human V1a receptor, primary screen, counter-screen for OXTR agonist project, fluorescence, CHO-V1R cells | 320,000 tested, 0.25% active | Fluo-8 calcium fluorescence, agonist mode; 0% DMSO, 100% 3 nM vasopressin | AID 2797, 2010 | Vasopressin V1a receptor (Homo sapiens), P37288 | activation, % at 3 µM;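 active = activation above the mean activation of all tested compounds plus 3 SD, per screening run, cut at about 20% in these data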;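 also: signal is peak over basal fluorescence ratio across a 100 second FLIPR read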
# OX1R antag-2 = OX1R (HCRTR1) antagonists, primary screen, fluorescence, CHO/OX1R cells, Fluo-8 calcium, orexin A; Fluo-8 calcium fluorescence; 330,000 tested, 0.43% active; AID 434989, 2010; inhibition, % at 5 µM;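 active = inhibition above its plate's threshold, mean inhibition of all tested compounds on the plate plus 3 SD, cut at about 37% in these data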;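 also: 0% = orexin A challenge wells and 100% = SB-334867-A antagonist wells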
# OXTR pot confirm = human OXTR potentiators, confirmation, fluorescence, CHO-OTR cells, triplicate; shares compounds with OXTR potentiator; Fluo-8 calcium fluorescence, potentiation; scaled from low-dose to maximal oxytocin; activation, % at 3 µM; 180 tested, under 10 active;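 active = mean percent activation over triplicates above a cutoff set from solvent-only control plates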;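 also: compounds tested in the presence of an EC15 dose of oxytocin; 0% = EC15 oxytocin with DMSO and 100% = EC100 oxytocin with DMSO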
# Starred values were filed as active, the others as inactive; · = not tested or not shown.
SMILES,OXTR potentiator,OX1R antag-1,OXTR ag,CHO parental Ca,V1aR counter,OX1R antag-2,OXTR pot confirm
O=C(CSc1ncnc2sc3c(c12)CCC3)NCC1CCCO1 (configuration not stated),20*,18,-1,-17,2,-24,-3
Cc1ccccc1S(=O)(=O)N1[C@@H](c2ccc(Br)cc2)C(C(=O)O)=CC[C@H]1c1ccc(Cl)cc1,-7,34,1,-12,3,7,·
Cc1onc(-c2ccccc2)c1C(=O)Nc1nnc(C(C)(C)C)s1,7,3,0,-37,0,-44,·
O=S(=O)(c1ccc(S(=O)(=O)N2CCOCC2)cc1)N1CCCC1,12*,22,2,-10,2,-22,-4
CCOC(=O)N1CCN(C(=O)C(=O)Nc2ccc3nc4n(c(=O)c3c2)CCCCC4)CC1,-3,8,-1,-16,0,-33,·
COc1ccc(C(=O)NCCn2cc(SCC(=O)NCC3CCCO3)c3ccccc32)cc1OC (configuration not stated),-12,6,0,-13,7,-24,·
Cc1[nH]c(=O)[nH]c(=O)c1S(=O)(=O)NCC12CC3CC(CC(C3)C1)C2,11*,15,2,1,1,-5,-5
Cc1cc(=O)oc2c3c(cc(OCC(=O)NCC(=O)N[C@H](C(=O)O)C(C)C)c12)OC(C)(C)CC3,12*,4,0,-10,-1,-4,-5
CC(C)(C)NC(=O)c1nn(Cc2ccccc2)c(=O)c2ccccc12,15*,23,-1,-30,-1,-20,-7
Cc1c(NC(=S)NC(=O)c2sc3ccccc3c2Cl)cccc1C(=O)O,-12,4,-1,1,0,-6,·
CCN(CC)C(=O)c1cn(CCC#N)nc1-c1ccc2ccccc2c1,-9,17,-2,-11,0,-13,·
CCOc1ccc(C(=O)N2CCc3ccccc32)cc1,12*,6,-2,-7,-1,-5,0
CN(c1ccccc1C(=O)Nc1ccc(S(=O)(=O)N2CCCCC2)cc1)S(C)(=O)=O,11*,8,1,-5,0,-7,-8
CCCC(=O)Nc1c(-c2cccc(OC)c2)c(=O)c2ccccc2n1C,0,2,0,-9,1,-5,·
CCOC(=O)C1=C(COC(=O)C(CC)c2ccccc2)NC(=O)NC1C (configuration not stated),-6,8,-1,-18,0,-18,·
CCN(CC(=O)Nc1c(F)cccc1F)C(=O)/C=C/c1ccc2ccccc2n1,21*,34,0,-19,0,-11,-5
O=C(O)c1ccc2c(c1)C(=O)N(Cc1ccc3c(c1)OCO3)C2=O,11*,7,0,13,0,-2,-5
CN1CCC(NC(=O)Nc2cccc(C(F)(F)F)c2)CC1,-5,13,1,12,0,-3,·
COc1ccc(C(=O)NCC(=O)OCC(=O)N2CCC(C)CC2)cc1OC,-17,-2,1,-2,1,-4,·
C/C(=N/NC(=O)CNC(=O)c1ccccn1)c1cccc([N+](=O)[O-])c1,12*,36,1,-8,1,-10,-3
COc1ccc(CNC(=O)C[C@H]2C(=O)N(CCc3ccccc3)C[C@@H]2Cc2ccccc2)cc1,-15,27,2,-15,0,-21,·
CC(C)c1ccc(NC(=O)Cc2c(C(=O)O)n(C)c3ccccc23)cc1,-4,14,-1,1,0,6,·
CCc1ccc(NC(=O)Cc2ccc(NC3=NC4CS(=O)(=O)CC4S3)cc2)cc1 (configuration not stated),8.3*,9,0,2,0,4,-4
Cc1ccc(S(=O)(=O)N2CCN(CC(=O)N/N=C/c3ccco3)CC2)cc1,-3,13,1,-20,1,-20,·
FC(F)Sc1ccc(NC(=S)NCc2ccccc2)cc1,-14,26,5,11,10,-7,·
SMILES,OXTR potentiator,OX1R antag-1,OXTR ag,CHO parental Ca,V1aR counter,OX1R antag-2,OXTR pot confirm
NC(=S)N/N=C1\CC(n2nnn(-c3cccc(Cl)c3)c2=S)C2COC1O2 (configuration not stated),-26,18,6,-11,10,-7,·
CCOC(=O)c1sc(C)c2c1NC1(CCCCC1)NC2=O,11*,13,-2,-20,-2,-25,1
CNC(=O)c1c(NC(=O)c2cc(-c3cc(C)c(C)cc3O)n[nH]2)sc2c1CCCC2,6.6*,11,1,-2,0,-13,-10
CCOC(=O)Cc1csc(NC(=O)c2ccc(NC(C)=O)cc2)n1,-4,9,2,-15,0,-23,·
O=C(CCl)N1CCN(S(=O)(=O)c2ccc3c(c2)CCC3)CC1,1,-5,1,0,1,-15,·
O=C(OCN1C(=O)C(=O)c2ccccc21)c1ccc(Cl)cc1,-12,6,-2,-8,0,-22,·
CCOc1ccc(-c2c(C(=O)N/N=C/c3ccc(O)cc3)nnn2-c2nonc2N)cc1,9.6*,5,0,-16,0,-8,2
CCC(=O)/C=C1/Sc2ccccc2N1CC,-2,35,-3,-18,-1,-26,·
Cc1cn([C@H]2C[C@H](O)[C@@H](COS(=O)(=O)O)O2)c(=O)[nH]c1=O,14*,5,2,-9,1,2,0
CCCCc1ccc(NC(=O)N[C@H](C(=O)O)C(C)CC)cc1 (some centres not stated),13*,19,-3,-13,-1,-13,1
COc1ccc2c(c1)OC[C@H]1[C@H]2N2C(=O)c3cc(F)ccc3NC(=O)[C@@]2(C)[C@H]1c1ccccc1,13*,10,2,-23,2,-16,-8
CC1CCCC(NC(=O)COC(=O)c2ccccc2NC(=O)c2ccco2)C1C (configuration not stated),10*,17,0,-12,-1,-16,-4
Cc1ccn2cc(-c3ccc(O)c(O)c3)nc2c1,-4,-14,0,-3,3,-13,·

# Screening data deposited in PubChem BioAssay by The Scripps Research Institute Molecular Screening Center.
